Columns and labels:
[1] = Plasma concentration in Sprague-Dawley rat at 5 mg/kg, po after 4 hrs by LC-MS/MS analysis; assay type: ADME, organism-based; set-up: dose 5 mg/kg, route oral
Outline: (§1)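 Male Sprague-Dawley rats fitted with jugular catheters, fed, three per compound, dosed orally at 5 mg/kg. Vehicle was 1% CMC/0.2% Tween80 in water, or 80% PEG 400/20% pH 2 30 mM citric acid, depending on compound. Serial heparinized blood taken at 1, 2, 4 and 6 h. Plasma proteins precipitated with acetonitrile; compound quantified by LC/MS/MS in MRM mode.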

[2] = Aqueous solubility at pH 7.4; assay type: physicochemical
[3] = Plasma concentration in Sprague-Dawley rat at 5 mg/kg, po after 2 hrs by LC-MS/MS analysis; assay type: ADME, organism-based; set-up: dose 5 mg/kg, route oral; outline: as §1
[4] = Plasma concentration in Sprague-Dawley rat at 5 mg/kg, po after 1 hr by LC-MS/MS analysis; assay type: ADME, organism-based; set-up: dose 5 mg/kg, route oral; outline: as §1

SMILES	concentration at 4 h [1] [nM]	solubility [2] [µg/mL]	concentration at 2 h [3] [nM]	concentration at 1 h [4] [nM]
CS(=O)(=O)c1ccc(C(CCNC(=O)c2ccc(C#N)cc2)c2ccc(F)cc2)cc1 (stereo not given)	3600			
O=C(NCCC(c1ccc(F)cc1)c1ccc(F)cc1)c1ccc(OCC(F)(F)F)nc1	100	< 0.1	200	300

Source: ChEMBL document CHEMBL1153540, “Structure-based optimization of arylamides as inhibitors of soluble epoxide hydrolase” (J Med Chem, 2009)
